Tests used:
[1] = test system: Trypanosoma cruzi; test: Antitrypanosomal activity against Trypanosoma cruzi Tulahuen 2 at 25 uM relative to nifurtimox; assay type: functional; settings: read-out: GI
Outline: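 Epimastigotes of Tulahuen 2 strain exposed to 25 µM compound, up to 1% DMSO. A600 read right after inoculation (day 0) and at day 5. %inhibition = {1 − [(Ap − A0p)/(Ac − A0c)]} × 100 against drug-free control. Means of three independent experiments; nifurtimox as reference drug.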

[2] = test system: Trypanosoma cruzi; test: Antitrypanosomal activity against Trypanosoma cruzi Tulahuen 2; assay type: functional, organism-based
Outline: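 Epimastigotes of T. cruzi Tulahuen 2 grown with compound, up to 1% DMSO tolerated. Growth followed as absorbance at 600 nm at day 0 and day 5. Percent inhibition taken relative to drug-free control. IC50 determined only for compounds giving >80% inhibition at 25 µM. Means of three independent experiments; nifurtimox reference.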

[3] = test system: J774; test: Cytotoxicity against mouse J774 cells at 400 uM after 48 hrs by MTT assay; assay type: cell-based; settings: j774, 48 h
Outline: (§1)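 J-774 macrophages seeded at 100.000 cells/well in RPMI 1640 with 20% heat-inactivated FCS, attached 48 h at 37 °C, 5% CO2. Exposed to 100, 200 or 400 µM for 48 h, washed with PBS, then MTT 0.4 mg/mL for 3 h at 37 °C. Formazan dissolved in DMSO, OD595 read. %cytotoxicity corrected for compound-in-medium blanks; triplicate wells, six growth controls.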

[4] = test system: J774; test: Cytotoxicity against mouse J774 cells after 48 hrs by MTT assay; assay type: cell-based; settings: J774, 48 h; outline: as §1
[5] = Selectivity index, ratio of IC50 for mouse J774 cells to IC50 for Trypanosoma cruzi Tulahuen 2; assay type: toxicity, cell-based; settings: J774 cells (versus Trypanosoma cruzi Tulahuen 2), read-out: Ratio IC50

| Compound | inhibition of growth at 25 µM [1] [%] | other results |
| --- | --- | --- |
| O=C(N/N=C/c1ccccc1)c1nc2ccccc2nc1-c1ccccc1 | 3 |  |
| O=C(N/N=C/c1ccc(F)cc1)c1nc2ccccc2nc1-c1ccccc1 | 22 |  |
| O=C(N/N=C/c1ccc(Br)cc1)c1nc2ccccc2nc1-c1ccccc1 | 40 |  |
| O=C(N/N=C/c1ccncc1)c1nc2ccccc2nc1-c1ccccc1 | 0 |  |
| CN(C)c1ccc(/C=N/NC(=O)c2nc3ccccc3nc2-c2ccccc2)cc1 | 29 |  |
| O=C(N/N=C/c1ccc([N+](=O)[O-])cc1)c1nc2ccccc2nc1-c1ccccc1 | 19 |  |
| O=C(N/N=C/c1ccccc1O)c1nc2ccccc2nc1-c1ccccc1 | 96 | IC50 [2]: 15.9 µM; Activity [3]: 14%; IC50 [4]: > 400 µM; selectivity ratio [5]: > 25.2 |
| O=C(N/N=C/c1ccc(O)cc1)c1nc2ccccc2nc1-c1ccccc1 | 27 |  |
| O=C(N/N=C/c1ccccn1)c1nc2ccccc2nc1-c1ccccc1 | 0 |  |
| Cc1nc2ccccc2nc1C(=O)N/N=C/c1ccccc1O | 81 | IC50 [2]: 20 µM; Activity [3]: 12%; IC50 [4]: > 400 µM; selectivity ratio [5]: > 20 |
| O=C(N/N=C/c1ccc(Cl)cc1)c1nc2ccccc2nc1-c1ccccc1 | 53 |  |
| CC(C)c1ccc(/C=N/NC(=O)c2nc3ccccc3nc2-c2ccccc2)cc1 | 36 |  |
| O=C(N/N=C/c1ccccc1Cl)c1nc2ccccc2nc1-c1ccccc1 | 35 |  |
| O=C(N/N=C/c1cccc(Cl)c1)c1nc2ccccc2nc1-c1ccccc1 | 47 |  |
| O=C(N/N=C/c1ccco1)c1nc2ccccc2nc1-c1ccccc1 | 0 |  |
| CC(=O)N1CCN(c2ccc(OCC3COC(Cn4ccnc4)(c4ccc(Cl)cc4Cl)O3)cc2)CC1 (centres undefined) [KETOCONAZOLE] |  | Activity [3]: 100%; IC50 [4]: < 50 µM; selectivity ratio [5]: < 5 |
| CN(C/C=C/C#CC(C)(C)C)Cc1cccc2ccccc12 [TERBINAFINE] |  | Activity [3]: 100%; IC50 [4]: 88 µM; selectivity ratio [5]: 5.1 |
